Results: ChEMBL document CHEMBL1151957, “Design and synthesis of novel C14-hydroxyl substituted triptolide derivatives as potential selective antitumor agents” (J Med Chem, 2009)
pIC50: −log10 of the molar value. The source made the active and inactive calls. No cut-off for these calls is given here.

Assays:
[1] = tested on: PC-3; test: Cytotoxicity against human PC3 cells by SRB assay; assay type: functional, cell-based
Summary of the method: (§1)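 Cells grown in RPMI 1640 with 10% heat-inactivated FBS, 2 mmol/L glutamine, 10 mmol/L HEPES pH 7.4, 5% CO2, 37 °C; MCF-7/ADR also given 1 mmol/L pyruvate and 0.01 mg/mL insulin. Treated in triplicate with graded concentrations for 72 h at 37 °C, read by SRB. IC50 (50% growth inhibition vs control) by logit method; three independent experiments.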

[2] = tested on: MDA-MB-468; test: Cytotoxicity against human MDA-MB-468 cells by SRB assay; assay type: functional, cell-based; summary of the method: as §1
[3] = tested on: SK-OV-3; test: Cytotoxicity against human SKOV3 cells by SRB assay; assay type: functional, cell-based; summary of the method: as §1
[4] = tested on: K562; test: Cytotoxicity against human K562 cells after 72 hrs by MTT assay; assay type: functional, cell-based; conditions: K562, 72 h
Summary of the method: (§2)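 Cells grown at 37 °C in 5% CO2 in RPMI 1640 with 10% heat-inactivated FBS, glutamine, antibiotics and HEPES; MCF-7 medium also had sodium pyruvate and insulin. Cells in 96-well plates were treated in triplicate with graded concentrations for 72 h at 37 °C. Read-out was MTT for leukemia lines and SRB for solid-tumor lines. IC50 was set relative to control by the logit method, as mean ± SD of three independent experiments.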

[5] = tested on: MOLT-4; test: Cytotoxicity against human MOLT4 cells after 72 hrs by MTT assay; assay type: functional, cell-based; conditions: MOLT-4, 72 h; summary of the method: as §2
[6] = tested on: MKN-28; test: Cytotoxicity against human MKN28 cells after 72 hrs […]; assay type: functional, cell-based; conditions: MKN-28, 72 h; summary of the method: as §2
[7] = tested on: HCT-116; test: Cytotoxicity against human HCT116 cells after 72 hrs […]; assay type: functional, cell-based; conditions: HCT-116, 72 h; summary of the method: as §2
[8] = Cytotoxicity against human SW1116 cells after 72 hrs by […]; assay type: functional, cell-based; conditions: SW 1116, 72 h; summary of the method: as §2
[9] = tested on: HCT-15; test: Cytotoxicity against human HCT15 cells after 72 hrs […]; assay type: functional, cell-based; conditions: HCT-15, 72 h; summary of the method: as §2
[10] = tested on: SMMC-7721; test: Cytotoxicity against human SMMC7721 cells after 72 hrs […]; assay type: functional, cell-based; conditions: SMMC-7721, 72 h; summary of the method: as §2
[11] = tested on: Bel-7402; test: Cytotoxicity against human Bel7402 cells after 72 hrs by […]; assay type: functional, cell-based; conditions: Bel-7402, 72 h; summary of the method: as §2
[12] = Cytotoxicity against human 786-O cells after 72 hrs […]; assay type: functional, cell-based; conditions: 786-0, 72 h; summary of the method: as §2
[13] = tested on: MDA-MB-231; test: Cytotoxicity against human MDA-MB-231 cells after 72 hrs […]; assay type: functional, cell-based; conditions: MDA-MB-231, 72 h; summary of the method: as §2
[14] = tested on: MCF7; test: Cytotoxicity against human MCF7 cells after 72 hrs […]; assay type: functional, cell-based; conditions: MCF7, 72 h; summary of the method: as §2
[15] = tested on: SK-OV-3; test: Cytotoxicity against human SKOV3 cells after 72 hrs by […]; assay type: functional, cell-based; conditions: SK-OV-3, 72 h; summary of the method: as §2
[16] = Cytotoxicity against human HO8910 cells after 72 hrs by […]; assay type: functional, cell-based; conditions: HO-8910, 72 h; summary of the method: as §2
[17] = tested on: PC-3; test: Cytotoxicity against human PC3 cells after 72 hrs by […]; assay type: functional, cell-based; conditions: PC-3, 72 h; summary of the method: as §2
[18] = tested on: DU-145; test: Cytotoxicity against human DU145 cells after 72 hrs by […]; assay type: functional, cell-based; conditions: DU-145, 72 h; summary of the method: as §2
[19] = tested on: KB; test: Cytotoxicity against human KB cells after 72 hrs […]; assay type: functional, cell-based; summary of the method: as §2
[20] = Cytotoxicity against human Rh30 cells after 72 hrs by […]; assay type: functional, cell-based; conditions: SJRH30, 72 h; summary of the method: as §2
[21] = tested on: HeLa; test: Cytotoxicity against human HeLa cells after 72 hrs […]; assay type: functional, cell-based; summary of the method: as §2
[22] = tested on: U-251; test: Cytotoxicity against human U251 cells after 72 hrs […]; assay type: functional, cell-based; conditions: U-251, 72 h; summary of the method: as §2
[23] = Cytotoxicity against multidrug-resistant human MCF7/ADR cells by SRB assay; assay type: functional, cell-based; conditions: NCI/ADR-RES; summary of the method: as §1
[24] = tested on: K562; test: Resistant factor, ratio of IC50 for multidrug-resistant human K562/A02 cells to IC50 for human K562 cells; assay type: functional
Summary of the method: (§3)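 Resistance factor is the IC50 in the MDR line divided by the IC50 in its parental line. Both come from 72 h growth-inhibition assays: MTT for the leukemia pair, SRB for the solid-tumor pairs.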

[25] = tested on: KB; test: Resistant factor, ratio of IC50 for multidrug-resistant human KB/VCR cells to IC50 for human KB cells; assay type: functional; summary of the method: as §3
[26] = tested on: MCF7; test: Resistant factor, ratio of IC50 for multidrug-resistant human MCF7/ADR cells to IC50 for human MCF7 cells; assay type: functional; summary of the method: as §3
[27] = tested on: MDR; test: Cytotoxicity against multidrug-resistant human KB/VCR cells by SRB assay in presence of MDR reversing agent verapamil; assay type: functional, cell-based
Summary of the method: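 KB/VCR cells exposed to test agents together with the MDR reversal agent verapamil. Growth inhibition was read by SRB assay after 72 h treatment; each point is the mean of three independent experiments.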

[28] = tested on: SK-OV-3; test: Antitumor activity against human SKOV3 cells xenografted in BALB/cA nu/nu mouse assessed as tumor growth inhibition at 2 mg/kg, po measured on day 21 postinfection; assay type: functional; set-up: scale not given: the % may be the effect or the level left
Summary of the method: (§4)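 Nude BALB/cA nu/nu mice, 4-5 weeks old, received 1 mm³ tumor fragments implanted sc into the right flank by trocar. At 100-200 mm³ they were randomized, six per group, and dosed po daily in vehicle; controls got vehicle alone. Calipers twice weekly; V = length×width²/2; RTV = Vt/V0; T/C (%) = mean RTV treated / mean RTV control ×100. Student t test.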

[29] = tested on: SK-OV-3; test: Antitumor activity against human SKOV3 cells xenografted in BALB/cA nu/nu mouse assessed as tumor growth inhibition at 4 mg/kg, po measured on day 21 postinfection; assay type: functional; set-up: scale not given: the % may be the effect or the level left; summary of the method: as §4
[30] = tested on: PC-3; test: Antitumor activity against human PC3 cells xenografted in BALB/cA nu/nu mouse assessed as tumor growth inhibition at 2 mg/kg, po measured on day 21 postinfection; assay type: functional, organism-based; set-up: dose 2 mg/kg; summary of the method: as §4
[31] = tested on: PC-3; test: Antitumor activity against human PC3 cells xenografted in BALB/cA nu/nu mouse assessed as tumor growth inhibition at 4 mg/kg, po measured on day 21 postinfection; assay type: functional, organism-based; set-up: dose 4 mg/kg; summary of the method: as §4
[32] = tested on: SGC-7901; test: Antitumor activity against human SGC7901 cells xenografted in BALB/cA nu/nu mouse assessed as tumor growth inhibition at 4 mg/kg, po; assay type: functional; set-up: scale not given: the % may be the effect or the level left; summary of the method: as §4
[33] = tested on: SMMC-7721; test: Antitumor activity against human SMMC7721 cells xenografted in BALB/cA nu/nu mouse assessed as tumor growth inhibition at 1 to 4 mg/kg, po; assay type: functional, organism-based; summary of the method: as §4
[34] = tested on: MDA-MB-468; test: Antitumor activity against human MDA-MB-468 cells xenografted in BALB/cA nu/nu mouse assessed as tumor growth inhibition at 1 to 4 mg/kg, po; assay type: functional, organism-based; summary of the method: as §4
[35] = tested on: Mus musculus; test: Toxicity in BALB/cA nu/nu mouse assessed as mortality at 1 to 4 mg/kg, po; assay type: organism-based; set-up: dose 1-4 mg/kg, route oral; conditions: in vivo
Summary of the method: (§5)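 Female-unspecified BALB/cA nu/nu mice, 4-5 weeks old, carried sc 1 mm³ tumor fragments in the right flank. At 100-200 mm³, mice were randomized six per group and given compound po daily in vehicle, with vehicle-only controls, over about 21 days. Endpoints were deaths, systemic toxicity, body weight, and gross anatomy of liver and kidney.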

[36] = tested on: Mus musculus; test: Systemic toxicity in BALB/cA nu/nu mouse at 1 to 4 mg/kg, po; assay type: organism-based; set-up: dose 1-4 mg/kg, route oral; conditions: in vivo; summary of the method: as §5
[37] = tested on: Mus musculus; test: Toxicity in BALB/cA nu/nu mouse assessed as change in body weight at 1 to 4 mg/kg, po; assay type: organism-based; set-up: dose 1-4 mg/kg, route oral; conditions: in vivo; summary of the method: as §5
[38] = tested on: Mus musculus; test: Toxicity in BALB/cA nu/nu mouse assessed as change in liver gross anatomy at 1 to 4 mg/kg, po; assay type: organism-based; set-up: dose 1-4 mg/kg, route oral; conditions: in vivo; summary of the method: as §5
[39] = tested on: Mus musculus; test: Toxicity in BALB/cA nu/nu mouse assessed as change in kidney gross anatomy at 1 to 4 mg/kg, po; assay type: organism-based; set-up: dose 1-4 mg/kg, route oral; conditions: in vivo; summary of the method: as §5
[40] = tested on: SK-OV-3; test: Antitumor activity against human SKOV3 cells xenografted in BALB/cA nu/nu mouse assessed as tumor growth inhibition at 1 mg/kg, po relative to control; assay type: functional; summary of the method: as §4
[41] = tested on: A549; test: Cytotoxicity against human A549 cells after 72 hrs by SRB assay; conditions: A549, 72 h
[42] = tested on: SGC-7901; test: Cytotoxicity against human SGC7901 cells after 72 hrs by SRB assay; conditions: SGC-7901, 72 h
[43] = Cytotoxicity against multidrug-resistant human K562/A02 cells by MTT assay

## CC(C)[C@]12O[C@H]1[C@@H]1O[C@]13[C@]1(O[C@H]1C=C1C4=C(CC[C@@]13C)C(=O)OC4)[C@]21CO1
[1]
  pIC50: 5.74
[2]
  pIC50: 5.94
[3]
  pIC50: 6.24

## CC(C)[C@]12O[C@H]1[C@@H]1O[C@]13[C@]1(O[C@H]1C[C@H]1C4=C(CC[C@@]13C)C(=O)OC4)[C@H]2O [EPITRIPTOIIDE]
[1]
  pIC50: 5.80
[2]
  pIC50: 5.88
[3]
  pIC50: 6.10

## CC(C)[C@]12O[C@H]1[C@@H]1O[C@]13[C@]1(O[C@H]1C[C@H]1C4=C(CC[C@@]13C)C(=O)OC4)[C@]21CO1
[4]
  pIC50: 6.38
[5]
  pIC50: 6.60
[1]
  pIC50: 6.57
[2]
  pIC50: 6.74
[3]
  pIC50: 7.00
[6]
  pIC50: 5.60
[7]
  pIC50: 6.66
[8]
  pIC50: 6.04
[9]
  pIC50: 6.19
[10]
  pIC50: 6.46
[11]
  pIC50: 6.48
[12]
  pIC50: 6.41
[13]
  pIC50: 6.55
[14]
  pIC50: 6.44
[15]
  pIC50: 6.57
[16]
  pIC50: 6.27
[17]
  pIC50: 6.20
[18]
  pIC50: 6.59
[19]
  pIC50: 6.21
[20]
  pIC50: 6.53
[21]
  pIC50: 6.29
[22]
  pIC50: 6.18
[23]
  pIC50: 6.04
[24]
  Ratio IC50: 1.76
[25]
  Ratio IC50: 0.77
[26]
  Ratio IC50: 2.53
[27]
  Activity: Active
[28]
  Activity: 87.5%
[29]
  Activity: 97.4%
[30]
  Activity: Active
[31]
  Activity: Active
[32]
  Activity: 75%
[33]
  Activity: inactive
[34]
  Activity: inactive
[35]
  Activity: Non-toxic
[36]
  Activity: Non-toxic
[37]
  Activity: Non-toxic
[38]
  Activity: Non-toxic
[39]
  Activity: Non-toxic
[40]
  T/C: 50.2%
[41]
  pIC50: 6.15
[42]
  pIC50: 6.76
[43]
  pIC50: 6.13

## CC(C)[C@]12O[C@H]1[C@@H]1O[C@@]13[C@@]1(C)CCC4=C(COC4=O)[C@]1(O)C[C@@H]1O[C@@]13[C@]21CO1
[1]
  pIC50: 5.13
[2]
  pIC50: 5.63
[3]
  pIC50: 5.73

## CC(C)[C@]12O[C@H]1[C@@H]1O[C@]13[C@]1(O[C@H]1C[C@H]1C4=C(CC[C@@]13C)C(=O)OC4)[C@]2(O)CO
[1]
  pIC50: < 4.00
[2]
  pIC50: < 4.00
[3]
  pIC50: < 4.00
